S100A4 inh HTS – blocks human S100A4 binding to myosin IIA peptide; P26447; S100A4/TAMRA-MyoIIA peptide fluorescence polarization; inhibition, % at 10.7 µM; hit rate 0.14% among 360,000;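 active = mean inhibition of at least 70% across replicates, with every replicate also reaching that level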
Target sequence (P26447 whole entry, looked up): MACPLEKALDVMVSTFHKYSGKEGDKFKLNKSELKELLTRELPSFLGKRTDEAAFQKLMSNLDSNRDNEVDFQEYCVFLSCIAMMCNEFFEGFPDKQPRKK
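Assay system: human S100A4 monomer with TAMRA-labelled myosin IIA peptide / Buffer or medium: Calcium-containing HEPES buffer, pH 7.2 / Reagent: TAMRA-labelled myosin IIA heavy-chain peptide probe, 5 nM / Compound: one dose per compound / Timing: polarization read 5 min after assay mix addition, stable 5–60 min / Benchmarks: neutral control DMSO, positive control TFP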
CAL PDZ FP-1 – blocks peptide binding to the human CAL PDZ domain. hit rate 0.92% among 300,000. inhibition, % at 24.9 µM. Q9HD26. purified CAL PDZ, TMR-peptide fluorescence polarization, 1 h;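 active = mean inhibition of at least 30% with at least half of replicates also reaching 30%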;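 note: 0% = DMSO neutral control and 100% = excess unlabeled competitor peptide PRC23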
CAL PDZ FP-2 – inhibitors of human CAL PDZ peptide binding | Q9HD26 | purified CAL PDZ, TMR-peptide fluorescence polarization, 1 h | inhibition, % at 20 µM | hit rate 0.02% among 330,000 | AID 504414;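 active = highest replicate inhibition of at least 40%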;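 note: plate controls were DMSO neutral control wells for no effect and unlabeled competitor peptide control wells for full effect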
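Read-out basis: mP drop reported as inhibition | Assay system: Tagged CAL PDZ protein CerCALP, purified | Benchmarks: Unlabelled peptide for full inhibition, DMSO wells as neutral | Schedule: 1 h incubation at room temperature before polarization reading | Buffer or medium: Sodium phosphate/NaCl buffer pH 7.4 with TCEP, IgG, Thesit | Doses: Single point, 20 µM | Measured by: Fluorescence polarization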
Statin myotox sup – suppressors of simvastatin-induced myotoxicity in C2C12 myotubes; rescue of ATP level, % at 7.49 µM; ATP luminescence, 48 h; scaled: DMSO 0, geranylgeraniol control 100; AID 602340; hit rate 0.78% among 330,000;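 active = mean ATP rescue above about 67%, or every replicate alone reaching that limit, limit read from the data, passing the limit was not always enough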;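 note: myotubes were challenged with 10 µM simvastatin during compound exposure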
dFosB act-1 – activators of mouse delta FosB homodimer; hit rate 0.99% among 340,000; AID 493131; purified delta FosB, TAMRA-CDK5 oligo fluorescence polarization; percent of positive-control signal above neutral wells; activation, % at 25 µM;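 active = mean activation above about 17%, with every replicate also reaching it, limit read from the data, passing the limit was not always enough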
Target sequence (P13346 whole entry, looked up): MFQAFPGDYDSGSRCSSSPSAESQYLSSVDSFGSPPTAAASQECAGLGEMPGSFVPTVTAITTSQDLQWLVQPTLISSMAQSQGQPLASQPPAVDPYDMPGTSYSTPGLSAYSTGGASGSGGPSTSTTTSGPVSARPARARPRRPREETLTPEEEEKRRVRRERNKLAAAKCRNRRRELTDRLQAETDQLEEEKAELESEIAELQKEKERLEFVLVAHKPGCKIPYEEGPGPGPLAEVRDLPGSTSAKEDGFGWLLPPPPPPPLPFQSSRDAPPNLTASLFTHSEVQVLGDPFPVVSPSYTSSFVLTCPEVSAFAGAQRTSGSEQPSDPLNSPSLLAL
CDK5 inh – inhibitors of human CDK5/p35 kinase; hit rate 0.01% among 330,000; AID 488839; inhibition, % at 10 µM; Q00535+Q15078; Recombinant CDK5/p35, ADP-Glo luminescence, 60 min;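 active = highest replicate inhibition of at least 50% and at least 75% of replicates reaching 50%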;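 note: plate controls were DMSO neutral control for no effect and GW8510 at 10 µM for full effect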
dFosB act-2 – delta FosB (mouse) homodimer activation; purified delta FosB, TAMRA-CDK5 oligo fluorescence polarization; normalised: neutral wells 0, positive control 100; 2,400 tested, under 10 active; shares compounds with dFosB act-1; activation, % at 24.9 µM;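 active = highest replicate activation at or above 34% and every replicate reaching that threshold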;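 note: higher polarization means more probe DNA bound by delta FosB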
Active calls of the source: *; nt = not tested or not shown. In the library only some 2% were active in any assay of this set; here they are far more common.

SMILES	S100A4 inh HTS	CAL PDZ FP-1	CAL PDZ FP-2	Statin myotox sup	dFosB act-1	CDK5 inh	dFosB act-2
Cc1ccccc1C(=O)Nc1nnc(-c2ccc(C(C)(C)C)cc2)s1	nt	-4	1	nt	1	0	nt
COC(=O)c1cn(CCCNC(=O)[C@H](Cc2ccccc2)NS(=O)(=O)c2ccc(C)cc2)nn1	12	nt	nt	nt	nt	nt	nt
CCCCCc1c(O)nc(SCC(=O)NCC2CCCO2)[nH]c1=O (stereo not given)	nt	nt	1	-4	4	-1	nt
O=C(N/N=C/c1cccnc1)c1cccc(S(=O)(=O)Nc2cccc(Cl)c2)c1	0	0	2	-5	31*	2	1
Cn1c2c(c(=O)n(C)c1=O)CN(CCCN1CCOCC1)CN2	nt	-6	0	-5	-2	-2	nt
O=C(Nc1ccc(F)c(Cl)c1)Nc1ccc(Cl)cn1	nt	4	-1	nt	39*	0	2
CC(=O)c1ccc(NC(=O)c2cccc(N3C(=O)c4ccccc4C3=O)c2)cc1	nt	-1	-2	nt	78*	1	1
CN(C)/C=C/C(=O)c1ccc(F)cc1	3	1	-2	-4	-3	-2	nt
Cc1ccc(-c2csc(/C=C3\SC(C)C(=O)N3CC(=O)Nc3ccccc3F)n2)cc1 (stereo not given)	1	0	-2	2	18*	-6	0
Cc1cc(C(=O)CN2C(=O)C(=O)N(Cc3ccco3)C2=O)c(C)n1CCc1ccccc1	-15	-4	-1	-20	-13	2	nt
COc1ccc(C(=O)OCc2cc(C)ccc2C)cc1S(=O)(=O)N1CCCC1	-3	-1	1	2	-9	-2	nt
COc1ccccc1-n1nc(C(=O)Nc2ccc3c(c2)OCO3)c2ccccc2c1=O	nt	-2	-1	-5	24*	0	1
CCc1cc2ccc(C)cc2nc1SCC(=O)Nc1c[nH]c(=O)[nH]c1=O	1	-5	0	-3	22*	0	6
COc1ccccc1C(=O)NNC(=O)C(=O)Nc1ccc(C)cc1	1	-9	0	-13	-9	1	nt
COC(=O)c1ccc2c(c1)C(C)(C)C(/C=C/c1ccc(O)cc1)=[N+]2C	nt	-31	nt	nt	119*	11	2
CNc1c(NS(=O)(=O)c2ccc(C(C)(C)C)cc2)c(=O)oc2ccccc12	-1	-3	-2	43	60*	-3	1
O=C(COc1coc(CN2CCCc3ccccc32)cc1=O)Nc1ccc([N+](=O)[O-])cc1	-7	-2	-2	2	28*	1	7
CCOc1ccc(-n2c(SCC(=O)Nc3cc(C)on3)nc3c([nH]c4ccccc43)c2=O)cc1	-16	-2	0	-3	41*	0	3
CCc1ccc2nc(SCC(=O)Nc3ccccc3N3CCOCC3)c(C#N)cc2c1	12	-3	-2	-110	24*	2	5
COc1cccc(-c2ccc([C@H]3[C@H]4CN(C(=O)c5ccc(F)cc5)CCCCN4[C@H]3CO)cc2)c1	7	nt	nt	50	nt	nt	nt
CCOc1ccc(N2C(=O)CSC2=S)cc1	-5	nt	0	-1	-5	-1	nt
Cc1nc2ccccc2n1C(C)c1nc2ccccc2n1CC(=O)c1ccsc1 (stereo not given)	-2	nt	nt	nt	nt	nt	nt
C/C(=N\NC(=O)c1nnn(-c2nonc2N)c1CSc1ccccc1)c1ccco1	6	1	-2	-32	38*	3	4
CC[C@]12c3[nH]c4cc(CCC(=O)N(C)C)ccc4c3CCN1C(=O)[C@@H](CC(=O)NCCCN(C)C)C[C@@H]2C(=O)N1CCN(C(=O)C2CC2)CC1	-2	-1	0	1	-1	0	nt
CC(C)c1ccc2[nH]c3nc(SCC(=O)NC4CC4)nnc3c2c1	-7	nt	-3	-8	30*	0	0
SMILES	S100A4 inh HTS	CAL PDZ FP-1	CAL PDZ FP-2	Statin myotox sup	dFosB act-1	CDK5 inh	dFosB act-2
Cc1cc(Nc2ccc(F)cc2Cl)n2ncnc2n1	0	-6	0	14	8	1	nt
CCCNc1c(NS(=O)(=O)c2ccc(C(C)(C)C)cc2)c(=O)oc2ccccc12	7	3	1	14	3	1	nt
C=CCN1C(=S)N[C@@H]2CS(=O)(=O)C[C@@H]21	-1	nt	nt	nt	nt	nt	nt
C[C@]12CC[C@H](O)CC1=C[C@H](O)C1C2CC[C@@]2(C)C1CC[C@@]2(O)C#Cc1ccc(CN)cc1 (stereo not given in full)	-2	0	-1	nt	24*	-1	3
C=CCSc1nnc(-c2cc3c(s2)-c2ccccc2CC3)o1	nt	-1	-1	146*	-9	1	nt
CN(C)C=Nc1ncc2c3ccccc3n(Cc3ccccc3)c2c1C#N	nt	nt	0	26	2	-1	nt
Cc1cccn2c(=O)c3cc(C(=O)NCc4ccco4)c(=N)n(CCc4ccccc4)c3nc12	-41	-3	2	-2	20*	-1	-2
Cc1cc(SCC(=O)N/N=C/c2cccnc2)nc2c(C)cccc12	5	nt	-1	nt	67*	0	-9
CC1=NC(C)(C)Cc2c(C)cccc21	2	-4	0	-3	4	3	nt
COc1cc(-c2ccc3c(=O)c4ccccc4n(C)c3c2)cc(OC)c1OC	-4	-8	-10	-3	35*	0	4
C[C@H]1CN([C@@H](C)CO)C(=O)Cc2cc(NC(=O)CCC(F)(F)F)ccc2O[C@@H]1CN(C)C(=O)NC1CCCCC1	-2	nt	nt	22	nt	nt	nt
Cc1ccc(NC(=O)COC(=O)c2ccc3c(c2)OCCO3)cc1S(=O)(=O)N1CCOCC1	-6	-4	-2	nt	-10	-2	nt
COc1cc(OC)c(/C=N/NC(=O)c2ccc(NC(C)=O)cc2)cc1Br	-1	-2	-2	nt	28*	5	-2
COc1cc2c(-c3ccc(O)cc3)nc3c(c(C)nn3-c3ccccc3)c2cc1OC	nt	nt	0	nt	27*	0	4
Cc1ccccc1S(=O)(=O)Cc1ccc(C(=O)NCCCN(C)Cc2ccccc2)o1	-1	-2	-1	-4	-18	-3	nt
CC(=O)c1ccc(N2CCN(C(=O)/C=C/c3ccc4ccccc4n3)CC2)cc1	0	nt	-3	nt	40*	0	3

Screening data from PubChem BioAssay.
